Data taken from PMC3361572 (Chemistry & biology, 2012).
pIC50: −log10 of the molar value.

Experiments:
hFAAH = biological target: T1, hFAAH (Homo sapiens, UniProt O00519); assay: substrate hydrolysis assay; assay type: biochemical
T1 sequence (O00519 1-579): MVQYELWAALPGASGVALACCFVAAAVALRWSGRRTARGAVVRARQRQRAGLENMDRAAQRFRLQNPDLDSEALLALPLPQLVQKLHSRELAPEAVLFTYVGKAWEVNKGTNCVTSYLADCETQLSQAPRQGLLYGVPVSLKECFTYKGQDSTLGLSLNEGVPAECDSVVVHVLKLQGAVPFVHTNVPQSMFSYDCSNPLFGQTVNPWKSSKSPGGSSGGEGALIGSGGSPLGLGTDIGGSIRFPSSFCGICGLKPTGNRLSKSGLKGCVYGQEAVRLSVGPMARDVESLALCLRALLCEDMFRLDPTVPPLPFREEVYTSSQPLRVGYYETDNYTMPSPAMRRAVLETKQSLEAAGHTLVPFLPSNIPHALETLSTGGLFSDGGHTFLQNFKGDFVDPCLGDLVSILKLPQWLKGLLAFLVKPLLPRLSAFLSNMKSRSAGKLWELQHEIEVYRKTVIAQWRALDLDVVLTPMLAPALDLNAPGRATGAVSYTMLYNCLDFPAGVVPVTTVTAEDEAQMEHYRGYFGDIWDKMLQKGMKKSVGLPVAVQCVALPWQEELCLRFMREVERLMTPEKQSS

MAGL [1] = biological target: T2, MAGL (Mus musculus, UniProt O35678); assay: 2-AG hydrolytic activity of brain tissue from treated mice; assay type: in vivo; settings: KML29-treated mice, 1–40 mg kg^−1 p.o.
T2 sequence (O35678 1-303): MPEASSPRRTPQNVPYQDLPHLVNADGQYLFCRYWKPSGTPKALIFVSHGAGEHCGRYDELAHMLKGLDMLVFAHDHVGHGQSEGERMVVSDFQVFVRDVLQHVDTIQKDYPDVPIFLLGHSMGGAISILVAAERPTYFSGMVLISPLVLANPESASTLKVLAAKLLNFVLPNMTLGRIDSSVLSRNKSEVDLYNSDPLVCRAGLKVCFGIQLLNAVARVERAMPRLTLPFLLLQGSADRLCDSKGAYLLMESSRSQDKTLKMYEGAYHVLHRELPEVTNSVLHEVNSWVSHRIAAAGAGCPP

hMAGL = biological target: T3, hMAGL (Homo sapiens, UniProt Q99685); assay: competitive ABPP, proteomes of transiently transfected HEK293T cells; assay type: biochemical; settings: read-out: IC50 (95% CI), human MAGL, transfected HEK293T cell proteome
T3 sequence (Q99685 1-303): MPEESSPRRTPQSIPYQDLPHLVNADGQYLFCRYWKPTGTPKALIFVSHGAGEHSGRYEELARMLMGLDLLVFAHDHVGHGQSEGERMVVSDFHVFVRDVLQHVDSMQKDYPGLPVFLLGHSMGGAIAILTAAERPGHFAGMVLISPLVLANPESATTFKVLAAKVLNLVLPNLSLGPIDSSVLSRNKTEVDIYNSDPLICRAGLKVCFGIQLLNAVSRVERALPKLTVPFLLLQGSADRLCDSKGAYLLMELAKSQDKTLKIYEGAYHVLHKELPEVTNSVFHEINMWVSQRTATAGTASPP

FAAH [2] = biological target: T4, FAAH (Mus musculus, UniProt O08914); assay: competitive ABPP of brain from inhibitor-treated mice; assay type: in vivo
T4 sequence (O08914 1-579): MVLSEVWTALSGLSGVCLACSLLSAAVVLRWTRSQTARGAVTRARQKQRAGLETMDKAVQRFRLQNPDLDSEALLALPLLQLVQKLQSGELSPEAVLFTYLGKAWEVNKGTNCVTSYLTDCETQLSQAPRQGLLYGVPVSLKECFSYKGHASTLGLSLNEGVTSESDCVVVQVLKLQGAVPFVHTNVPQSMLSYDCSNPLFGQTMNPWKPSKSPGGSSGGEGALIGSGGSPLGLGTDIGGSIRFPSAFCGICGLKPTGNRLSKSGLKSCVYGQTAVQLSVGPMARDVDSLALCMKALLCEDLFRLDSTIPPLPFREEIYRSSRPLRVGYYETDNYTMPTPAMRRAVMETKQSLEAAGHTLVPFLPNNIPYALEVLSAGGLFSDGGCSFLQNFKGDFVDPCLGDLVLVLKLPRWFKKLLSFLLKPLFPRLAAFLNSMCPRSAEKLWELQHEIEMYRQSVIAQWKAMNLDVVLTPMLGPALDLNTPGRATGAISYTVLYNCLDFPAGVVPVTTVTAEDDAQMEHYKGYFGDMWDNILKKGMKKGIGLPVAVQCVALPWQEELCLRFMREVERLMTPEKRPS

[3] = system: brain 2-AG, AA, AEA, PEA, OEA; assay: brain lipid profile of inhibitor-treated mice; assay type: in vivo, mouse
MAGL [4] = biological target: T2, MAGL; assay: competitive ABPP, mouse brain membrane proteome; assay type: biochemical
FAAH [5] = biological target: T5, FAAH (Rattus norvegicus, UniProt P97612); assay: competitive ABPP of brain from KML29-treated rats; assay type: in vivo; settings: Wistar rats, 1–40 mg kg^−1 i.p., 4 h
T5 sequence (P97612 1-579): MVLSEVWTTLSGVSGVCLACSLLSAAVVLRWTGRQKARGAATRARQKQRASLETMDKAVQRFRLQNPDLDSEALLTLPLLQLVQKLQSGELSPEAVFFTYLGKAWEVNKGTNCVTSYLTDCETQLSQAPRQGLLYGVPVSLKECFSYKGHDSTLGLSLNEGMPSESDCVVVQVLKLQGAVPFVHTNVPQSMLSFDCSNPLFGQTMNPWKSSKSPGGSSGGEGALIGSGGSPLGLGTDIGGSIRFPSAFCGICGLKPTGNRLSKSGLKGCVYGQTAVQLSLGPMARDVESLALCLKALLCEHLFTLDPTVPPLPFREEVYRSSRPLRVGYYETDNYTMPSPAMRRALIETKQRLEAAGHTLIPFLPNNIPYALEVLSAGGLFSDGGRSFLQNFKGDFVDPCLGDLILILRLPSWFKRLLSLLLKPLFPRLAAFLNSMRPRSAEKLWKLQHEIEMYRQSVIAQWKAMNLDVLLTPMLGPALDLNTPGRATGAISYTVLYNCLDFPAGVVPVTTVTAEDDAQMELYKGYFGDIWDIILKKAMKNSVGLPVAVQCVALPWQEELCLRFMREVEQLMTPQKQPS
Procedure, shortened: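 Wistar rats were injected i.p. with the test compound (1–40 mg kg−1) or vehicle. Vehicle was saline:emulphor:ethanol 18:1:1, with prolonged sonication and mild heating to dissolve. Rats were killed at 4 h. Brain, liver, lung and spleen proteomes were labelled with FP-Rh, separated by SDS-PAGE and scanned for in-gel fluorescence. Inhibition was scored as reduced probe labelling. n = 3 rats/group.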

## O=C(OC(C(F)(F)F)C(F)(F)F)N1CCC(C(O)(c2ccc3c(c2)OCO3)c2ccc3c(c2)OCO3)CC1 [KML29]
hFAAH
  AEA hydrolysis by hFAAH: undiminished AEA hydrolysis up to 50 μM
MAGL [1]
  residual MAGL activity in brain proteomes (substrate assay): dose-dependent inhibition of MAGL
hMAGL
  pIC50: 8.23
FAAH [2]; 40 mg kg^−1 p.o., six days
  brain FAAH inhibition, chronic dosing: selectively inhibited MAGL without any effect on FAAH
FAAH [2]; all doses tested 1–40 mg kg^−1 p.o., 4 h
  selectivity over brain FAAH: complete selectivity over FAAH
FAAH [2]; single oral dose 20 mg kg^−1, 24 h time course
  selectivity for MAGL over FAAH during time course: complete selectivity for MAGL over FAAH
[3]; 40 mg kg^−1 p.o., six days
  brain 2-AG and NAE levels, chronic dosing: selectively raise 2-AG, but not NAE levels
[3]; 20 and 40 mg kg^−1 p.o., 4 h
  peak increase in brain 2-AG over vehicle controls: ~ 10 fold
[3]; all tested doses p.o., 4 h
  brain levels of AEA, PEA and OEA: unaltered
[3]; doses as low as 5 mg kg^−1 p.o., 4 h
  change in brain 2-AG: significant elevations
[3]; p.o., 4 h, concomitant with 2-AG elevations
  change in brain arachidonic acid (AA): significant reductions
[3]; single oral dose 20 mg kg^−1
  time of maximal elevations of 2-AG and reductions of AA in brain: 1 h
[3]; single oral dose 20 mg kg^−1, 24 h period
  brain AEA levels during time course: unaltered
MAGL [4]; mouse brain proteome, competitive ABPP
  selectivity for MAGL relative to ABHD6: greater than 100 fold
MAGL [4]; mouse brain serine hydrolase activities, full ABPP gel
  inhibitor concentrations with selective inhibition of MAGL: ≤ 1 µM
FAAH [5]
  cross-reactivity with brain FAAH: without any detectable cross-reactivity
